According to ChEMBL document CHEMBL1122694, “Steroidogenesis inhibitors. 1. Adrenal inhibitory and interceptive activity of trilostane and related compounds” (1984):
Activity calls are given as the source filed them. The rule behind the calls is not given here.

What was measured:
[1] = test system: Rattus norvegicus; assay: Minimum effective dose for 100% interruption of pregnancy in rat when compound was administered perorally; format: functional
Procedure, shortened: (§1)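 Pregnant rats given a single oral dose on day 10 of pregnancy, seven rats per group. MED, in mg/kg po, is the minimum dose giving 100% interruption of pregnancy.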

[2] = test system: Monkey; assay: Effective dose for interruption of pregnancy in greater than 90% of the monkeys; format: functional, Cercopithecidae
Procedure, shortened: (§2)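 Pregnant monkeys dosed once daily on days 50–54 of pregnancy; group size two to six or more monkeys. Effective dose, in mg per monkey per day, is the dose interrupting pregnancy in more than 90% of monkeys.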

[3] = test system: Monkey; assay: Effective dose for interruption of pregnancy in greater than 90% of the monkeys; IN-Inactive; format: functional, organism-based; details: Cercopithecidae; procedure, shortened: as §2
[4] = test system: Monkey; assay: Effect of compound on plasma level of cortisol in ACTH treated rhesus monkey when administered orally; format: functional; details: Cercopithecidae, in Macaca mulatta, po, read-out: MED
[5] = test system: Rattus norvegicus; assay: Effect of compound on plasma level of corticosterone in ACTH treated pseudopregnant rats when administered orally; format: functional; details: po, read-out: MED
Procedure, shortened: (§3)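 Pseudopregnant rats stimulated with ACTH; single oral dose, groups of seven rats. Plasma progesterone and corticosterone measured; MED in mg/kg po is the single dose giving a significant (p < 0.01) fall versus stimulated control levels.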

[6] = test system: Rattus norvegicus; assay: Effect of compound on plasma level of progesterone in ACTH treated pseudopregnant rats when administered orally; format: functional; details: po, read-out: MED; procedure, shortened: as §3
[7] = test system: Rattus norvegicus; assay: Minimum effective dose for 100% interruption of pregnancy in rat when compound was administered perorally; IN-Inactive; format: functional, organism-based; procedure, shortened: as §1

| Structure (SMILES) | MED10 [1] [mg/kg] | MED90 [2] [mg monkey-1 day-1] | also measured |
| --- | --- | --- | --- |
| CC12CCC3C(CC[C@@]45OC4c4oncc4CC35C)C1CC[C@]2(C)O (stereo partly specified) | >500 |  |  |
| CC1C[C@H]2[C@@H]3CCC(O)C3(C)CC[C@@H]2C2(C)C[C@@H](C#N)C(=O)C3O[C@]132 (stereo partly specified) | 12 | 500 |  |
| CC1(C)C(=O)[C@H](C#N)CC2(C)C1=CCC1C2CCC2(C)C1CC[C@]2(C)O (stereo partly specified) | 6 |  | MED90 [3]: inactive |
| CC12CC[C@H]3[C@@H](CC[C@@]45OC4(C)C(=O)[C@H](C#N)CC35C)[C@@H]1CCC2O (stereo partly specified) | 125 | >500 | minimal effective dose [4]: 250 mg/kg; minimal effective dose [5]: 50 mg/kg; minimal effective dose [6]: 5 mg/kg |
| CC12C[C@@H](C#N)C(=O)C=C1CCC1C2CCC2(C)C(O)CCC12 (stereo partly specified) | 1000 |  |  |
| CC12CCC3C(CC[C@@]45OC4c4oncc4CC35C)C1CCC2O (stereo partly specified) | >500 |  |  |
| CC12CC[C@H]3[C@@H](CC[C@@]45OC4C(=O)[C@H](C#N)CC35C)[C@@H]1CCC2O (stereo partly specified) | 500 | 1000 | minimal effective dose [4]: 10 mg/kg; minimal effective dose [5]: 50 mg/kg; minimal effective dose [6]: 500 mg/kg |
| CC12CC[C@H]3[C@@H](CC[C@@]45OC4C(=O)[C@H](C#N)CC35C)[C@@H]1CC[C@]2(C)O (stereo partly specified) | 500 | 250 | minimal effective dose [4]: 10 mg/kg; minimal effective dose [5]: 50 mg/kg; minimal effective dose [6]: 500 mg/kg |
| CC12CC[C@H]3[C@@H](CCC4CC(=O)[C@H](C#N)CC43C)[C@@H]1CCC2O (stereo partly specified) |  |  | MED10 [7]: inactive |
| CC1CC2C3CCC(O)C3(C)CCC2C2(C)Cc3cnoc3C3O[C@]132 (stereo partly specified) | >500 |  |  |
| CC12CC[C@H]3[C@@H](CC[C@@]45OC4C(=O)CCC35C)[C@@H]1CCC2O (stereo partly specified) |  |  | MED10 [7]: inactive |
| CC12O[C@]13CC[C@@H]1[C@H](CCC4(C)[C@H]1CC[C@]4(C)O)C3(C)C[C@@H](C#N)C2=O (stereo partly specified) | 50 | 250 | minimal effective dose [4]: 250 mg/kg; minimal effective dose [5]: 20 mg/kg; minimal effective dose [6]: 20 mg/kg |
| CC12CC[C@H]3[C@@H](CC[C@]45OC4C(=O)[C@@H](C#N)CC35C)[C@@H]1CCC2O (stereo partly specified) |  |  | MED10 [7]: inactive |
| CC1(C)C2=CCC3C(CCC4(C)C3CC[C@]4(C)O)C2(C)Cc2cnoc21 (stereo partly specified) | 25 | >1000 |  |
| CC12O[C@]13CCC1C(CCC4(C)C1CC[C@]4(C)O)C3(C)Cc1cnoc12 (stereo partly specified) | 192 |  | MED90 [3]: inactive |
| CC12CCC3C(CC[C@@]45OC4(C)c4oncc4CC35C)C1CCC2O (stereo partly specified) | >500 |  |  |
